How the values were obtained:
[1] = test system: Human immunodeficiency virus 1; assay: Antiviral activity against CXCR4-tropic HIV-1 NL4-3 infected in human TZM-bl cells assessed as inhibition of virus-induced cytopathic effect preincubated with cells for 30 mins followed by viral infection measured after 48 hrs in presence of p-24 HIV-1 Ag by luciferase reporter gene assay; type: functional, cell-based; settings: Human immunodeficiency virus 1, NL4-3, TZM-bl
In short: (§1)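 TZM-bl cells, 1 × 10^4 per well in DMEM with 10% FBS and 10 mM […], incubated 30 min at 37 °C with compound. Then HIV-1 NL4.3 (X4) or BaL (R5) added at 100 pg p24 Ag per well. After 48 h, cells lysed with luciferase substrate. Tat-induced luminescence read after 10 min dark incubation as a measure of replication.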

[2] = test system: Human alphaherpesvirus 3; assay: Antiviral activity against thymidine kinase expressing Varicella-Zoster virus Oka strain assessed as inhibition of plaque formation; type: functional; settings: Human alphaherpesvirus 3, strain Oka vaccine
In short: (§2)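 HEL fibroblast monolayers inoculated with 100 CCID50 HCMV (AD-169, Davis) or 20 PFU VZV (TK+ Oka, TK− 07-1). Adsorbed 1–2 h, inoculum removed, then incubated with compound dilutions. HCMV cytopathicity or VZV plaques scored once untreated infected controls reached completion. EC50 is 50% reduction. SI is CC50/EC50, and the potency ratio is the ratio of EC50s.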

[3] = Cytotoxic activity against HEL cells assessed as alteration of cell morphology after 3 days by microscopic method; type: cell-based; settings: human
In short: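 HEL cells with compound; MCC is the lowest concentration giving microscopically detectable alteration of cell morphology.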

[4] = test system: Human betaherpesvirus 5; assay: Antiviral activity against Human cytomegalovirus AD169 infected in HEL cells assessed as inhibition of virus-induced cytopathic effect; type: functional, cell-based; settings: Human betaherpesvirus 5, AD169, HEL; in short: as §2
[5] = Cytotoxicity against human HepG2.2.15 cells assessed as cell viability by tetrazolium dye uptake assay; type: cell-based, HepG2 2.2.15
In short: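 HepG2.2.15 cells (two integrated copies of HBV ayw1 genome) were seeded at 1.5 × 10^4 cells/well in DMEM with 2% FBS, 380 μg/mL G418, glutamine, antibiotics and nonessential amino acids. After 16−24 h, medium with various compound concentrations was added in triplicate and renewed on day 3. After 6 days of treatment, viability was read by MTS uptake and CC50 was calculated.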

[6] = test system: Human immunodeficiency virus 1; assay: Antiviral activity against CCR5 tropic HIV1 BaL infected in human TZM-bl cells assessed as inhibition of virus-induced cytopathic effect preincubated with cells for 30 mins followed by viral infection measured after 48 hrs in presence of p-24 HIV-1 Ag by luciferase reporter gene assay; type: functional, cell-based; settings: Human immunodeficiency virus 1, BaL; in short: as §1
[7] = test system: Human alphaherpesvirus 3; assay: Antiviral activity against thymidine kinase deficient Varicella-Zoster virus 07-1 infected in HEL cells assessed as inhibition of plaque formation; type: functional, cell-based; settings: Human alphaherpesvirus 3, 07-1, HEL; in short: as §2
[8] = Selectivity index, ratio of CC50 for human TZM-bl cells to EC50 for CCR5 tropic HIV1 BaL infected in human TZM-bl cells; type: toxicity, cell-based; settings: read-out: Ratio CC50/EC50
[9] = Cytotoxicity against human TZM-bl cells assessed as cell viability by tetrazolium dye assay; type: cell-based
[10] = test system: Human betaherpesvirus 5; assay: Antiviral activity against HCMV Davis strain infected in HEL cells assessed as inhibition of virus-induced cytopathic effect; type: functional, cell-based; settings: Human betaherpesvirus 5, Davis; in short: as §2
[11] = Selectivity index, ratio of CC50 for human TZM-bl cells to EC50 for CXCR4-tropic HIV-1 NL4-3 infected in human TZM-bl cells; type: toxicity, cell-based; settings: read-out: Ratio CC50/EC50
[12] = test system: Hepatitis B virus; assay: Antiviral activity against HBV ayw1 infected in human HepG2(2.2.15) cells assessed as reduction in viral replication by measuring extracellular viral DNA copy number after 6 days by real-time qPCR method; type: functional, cell-based; settings: ayw1, HepG2 2.2.15, 144 h
In short: (§3)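 HepG2.2.15 cells (two copies of HBV ayw1 genome), 1.5 × 10^4/well in DMEM with 2% FBS and 380 μg/mL G418. After 16–24 h, compound added in triplicate, medium with compound renewed at day 3. Supernatant collected at day 6, Pronase-treated, and extracellular HBV DNA measured by TaqMan qPCR (precore/core) against an HBV DNA standard curve. EC50/EC90 derived; CC50 by MTS uptake.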

[13] = Selectivity index, ratio of CC50 for HepG2.2.15 cells to EC50 for HBV ayw1 infected in human HepG2(2.2.15) cells assessed as reduction in viral replication by measuring extracellular viral DNA copy; in short: as §3
[14] = test system: Human immunodeficiency virus 1; assay: Antiviral activity against CXCR4-tropic HIV-1 NL4-3 infected in human PHA-stimulated PBMC assessed as inhibition of viral replication by measuring reduction in p24 antigen production preincubated with cells for 30 mins followed by viral infection measured on day 10 post infection in presence of IL-2 by ELISA; type: functional; settings: Human immunodeficiency virus 1, NL4-3
In short: (§4)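 PBMCs stimulated with 2 μg/mL PHA for 3 days at 37 °C, then 5 × 10^5 cells/ml preincubated 30 min at 37 °C with serial compound dilutions plus 2 ng/mL IL-2. Infected with 1500 pg/well HIV-1 BaL or 500 pg/well other isolates. IL-2 re-added on days 3 and 6. Supernatant p24 Ag measured by ELISA at day 10. EC50 is 50% inhibition of replication.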

[15] = test system: Human immunodeficiency virus 1; assay: Antiviral activity against CCR5 tropic HIV1 BaL infected in human PHA-stimulated PBMC assessed as inhibition of viral replication by measuring reduction in p24 antigen production preincubated with cells for 30 mins followed by viral infection measured on day 10 post infection in presence of IL-2 by ELISA; type: functional; settings: Human immunodeficiency virus 1, BaL; in short: as §4
[16] = Selectivity index, ratio of CC50 for human PHA-stimulated PBMC to IC50 for CXCR4-tropic HIV-1 NL4-3 infected in human PHA-stimulated PBMC
[17] = Selectivity index, ratio of CC50 for human PHA-stimulated PBMCs to IC50 for CCR5 tropic HIV1 BaL infected in human PHA-stimulated PBMC
[18] = Cytotoxicity against human PHA-stimulated PBMC assessed as cell viability by tetrazolium dye assay; type: cell-based
[19] = Cytotoxic activity against HEL cells assessed as reduction in cell proliferation after 3 days by coulter counting method; type: cell-based; settings: human
In short: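 HEL cells seeded at 5 × 10^3/well, grown 24 h, then given compound for 3 days at 37 °C. Cell number counted by Coulter counter. CC50 is 50% reduction of proliferation relative to untreated controls, read from graphic plots.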

SMILES | EC50 [1] [µM] | EC50 [2] [µM] | MCC at 72 h [3] [µM] | EC50 [4] [µM] | CC50 [5] [µM] | EC50 [6] [µM] | EC50 [7] [µM] | selectivity ratio [8] | CC50 [9] [µM] | EC50 [10] [µM] | selectivity ratio [11] | EC50 [12] [µM] | EC90 [12] [µM] | Ratio CC50/EC50 [13] | IC50 [14] [µM] | IC50 [15] [µM] | Ratio CC50/IC50 [16] | Ratio CC50/IC50 [17] | CC50 [18] [µM] | CC50 at 72 h [19] [µM]
Cc1cn(C[C@@H](CF)OCP(=O)(O)O)c(=O)[nH]c1=O | 56.8 | > 338 | > 338 | > 338 | > 100 | > 100 | 338 | 1 | > 100 | > 338 | > 2 | > 100 | > 100 | 1 |  |  |  |  |  | 
Cc1cn(C[C@H](CF)OCP(=O)(O)O)c(=O)[nH]c1=O | 54.8 | > 338 | > 338 | > 338 | > 100 | > 100 | > 338 | 1 | > 100 | > 338 | > 2 | > 100 | > 100 | 1 |  |  |  |  |  | 
Nc1ccn(C[C@H](CF)OCP(=O)(O)O)c(=O)n1 | 54.1 | > 356 | > 356 | > 356 | > 100 | > 100 | > 356 | 1 | > 100 | > 356 | > 2 | > 100 | > 100 | 1 |  |  |  |  |  | 
CCCCCOC(=O)C[C@H](NP(=O)(CO[C@@H](CF)Cn1ccc(N)nc1=O)Oc1ccccc1)C(=O)OCCCCC (stereo partly drawn) | > 54.2 | > 32.6 | 32.6 | > 32.6 | 33.5 | > 54.2 | > 32.6 | < 1 | 54.2 | > 32.6 | < 1 | 28 | 91.5 | 1 |  |  |  |  |  | 
CCCCCOC(=O)C[C@H](NP(=O)(CO[C@@H](CF)Cn1cc(C)c(=O)[nH]c1=O)Oc1ccccc1)C(=O)OCCCCC (stereo partly drawn) | > 100 | 31.9 | 31.9 | > 31.9 | 34.2 | > 100 | 12.7 | 1 | > 100 | > 31.9 | 1 | 47 | > 100 | <1 |  |  |  |  |  | 
Nc1ncnc2c1ncn2C[C@H](CF)OCP(=O)(O)O | 29.2 | 172 | > 328 | > 328 | > 100 | 30.7 | > 328 | > 3 | > 100 | > 328 | > 3 | 11.2 | > 100 | >9 | 4.04 | 11.9 | 23 | 8 | 93.9 | 
Nc1nc(O)c2ncn(C[C@H](CF)OCP(=O)(O)O)c2n1 | 4.57 | 62.3 | > 311 | 139 | > 100 | 6.65 | 62.3 | > 15 | > 100 | 62.3 | > 22 | 0.49 | 82.5 | >204 | 1.42 | 6.41 | 66 | 14.5 | 93.1 | 
Nc1nc2c(ncn2COCCO)c(=O)[nH]1 [ACYCLOVIR] |  | 3.02 | > 444 |  |  |  | 20.7 |  |  |  |  |  |  |  |  |  |  |  |  | > 444
O=c1[nH]c(=O)n([C@H]2C[C@H](O)[C@@H](CO)O2)cc1/C=C/Br [BRIVUDINE] |  | 0.055 | > 300 |  |  |  | 5.21 |  |  |  |  |  |  |  |  |  |  |  |  | > 300
Nc1ccn(C[C@@H](CO)OCP(=O)(O)O)c(=O)n1 [CIDOFOVIR] |  |  | > 358 | 2.49 |  |  |  |  |  | 3.74 |  |  |  |  |  |  |  |  |  | > 358
Nc1nc2c(ncn2COC(CO)CO)c(=O)[nH]1 [GANCICLOVIR] |  |  | > 391 |  |  |  |  |  |  | 16.5 |  |  |  |  |  |  |  |  |  | > 391
CC(C)OC(=O)[C@H](C)N[P@](=O)(CO[C@H](C)Cn1cnc2c(N)ncnc21)Oc1ccccc1 [TENOFOVIR ALAFENAMIDE] |  |  |  |  |  |  |  |  |  |  |  |  |  |  | 0.001 | 0.01 | 1320 | 132 | 1.32 | 

Reference: ChEMBL document CHEMBL4038313, “Expanding the Antiviral Spectrum of 3-Fluoro-2-(phosphonomethoxy)propyl Acyclic Nucleoside Phosphonates: Diamyl Aspartate Amidate Prodrugs” (J Med Chem, 2017)
